UCH37 inh = inhibitors of human deubiquitinating enzyme UCH37 | Q9Y5K5 | purified proteasome/UCH37, Ub-AMC cleavage fluorescence | inhibition, % (no concentration beside the values) | 330,000 tested, 0.33% active;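 active means mean inhibition over replicate wells above about 20%, limit read from the data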;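 further: 0% = compound-free wells with enzyme and 100% = wells lacking proteasome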
Target sequence (Q9Y5K5 whole entry, looked up): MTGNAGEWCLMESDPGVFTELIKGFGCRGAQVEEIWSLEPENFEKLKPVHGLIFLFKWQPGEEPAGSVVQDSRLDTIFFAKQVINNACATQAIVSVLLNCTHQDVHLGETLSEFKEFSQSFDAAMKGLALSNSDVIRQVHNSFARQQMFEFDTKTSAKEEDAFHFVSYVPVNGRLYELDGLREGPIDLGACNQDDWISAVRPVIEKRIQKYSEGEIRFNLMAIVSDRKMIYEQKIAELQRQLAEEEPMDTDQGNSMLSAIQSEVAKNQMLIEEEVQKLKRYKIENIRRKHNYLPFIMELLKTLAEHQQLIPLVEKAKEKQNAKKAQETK
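Material: human UCH37 enzyme supplied as purified proteasome complex / Amount: 0.15 nM proteasome as dispensed / Buffer or medium: pH 7.4 Tris-HCl (50 mM) with ovalbumin, ATP-MgCl2, DTT / Times: preincubation 30 min, reaction 25 min, room temperature / Technique: AMC fluorescence from Ub-AMC cleavage, excitation 355 nm, emission 460 nm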
UPR XBP1 act = activators of adaptive arm of unfolded protein response (XBP1); CHO-XBP1 luciferase reporter, IRE1-XBP1 UPR activation, luminescence; percent of tunicamycin response, DMSO as zero; activation, % at 20 µM; 330,000 tested, 0.33% active;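 active means versus positive control, 20 µM dose yields 30% or more activation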;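 further: 100% = tunicamycin at 10 µg/mL and 0% = DMSO only wells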
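Material: IRE1-XBP1 luciferase reporter CHO line / Quantity: one thousand reporter cells per well / Buffer or medium: F12 with 10% serum / Compound: 20 µM single concentration, DMSO 1% / Times: 6 h treatment, 37 °C / Detection: Steady-Glo luciferase glow luminescence, 10 min after reagent addition / Benchmarks: tunicamycin high, DMSO low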
UPR CHOP act = apoptotic UPR (CHOP) activation; CHO-CHOP luciferase reporter, luminescence; percent of tunicamycin response over DMSO baseline; activation, % at 10 µM; 330,000 tested, 0.34% active; AID 449763;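 active means at 10 µM dose, activation of 40% or more, normalized to positive control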;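 further: 100% = tunicamycin at 10 µg/mL and 0% = DMSO alone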
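Assay system: CHO cells with stable CHOP pathway luciferase reporter; Buffer or medium: F12 plus 10% serum; Times: 16-18 h cell attachment, then 6 h compound exposure, 37 °C; Signal: luciferase luminescence; Read-out basis: percent activation relative to tunicamycin control; Control set: tunicamycin high control, DMSO low control.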
Fh CTSL1 inh = cathepsin L1 inhibition, PFM18AAP counter-screen; AID 1906; 300,000 tested, 0.49% active; inhibition, % at 5.96 µM; recombinant F. hepatica cathepsin L1, Z-Leu-Arg-MCA fluorescence;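 active means inhibition above the mean of all tested compounds plus 3 SD, set per screening campaign, cut at about 17% in these data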;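 further: 0% = plate median of test compound wells and 100% = 1 µM Z-Phe-Ala-diazomethylketone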
CHOP inh = blocks CHOP induction under ER stress; CHO-K1 CHOP-promoter luciferase, tunicamycin-induced, 15-18 h; inhibition, % at 10 µM; 220,000 tested, 3.8% active; AID 2732;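 active means compounds that reduced the stress-induced luciferase reporter signal by more than about 70% of percent inhibition, limit read from the data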;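 further: 0% = tunicamycin plus vehicle and 100% = wells without tunicamycin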
UPR CHOP confirm = apoptotic UPR (CHOP) activation, confirmed; shares compounds with UPR CHOP act; CHO-CHOP cells, CHOP-luciferase reporter luminescence; percent of tunicamycin response, DMSO as zero; activation, % at 10 µM; 1,000 tested, 64% active; in the data active means activation above about 33%;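 further: 0% = DMSO wells and 100% = tunicamycin 10 µg/mL wells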
* hit, by the source's call; i = inactive; nt = no result given. Many of the other results were omitted from the sample, so hits are more common in it than they were.

SMILES	UCH37 inh	UPR XBP1 act	UPR CHOP act	Fh CTSL1 inh	CHOP inh	UPR CHOP confirm
Cc1ccc(C)c(OCCCC(C)(C)C(=O)O)c1	3.4	-3.9	-1.9	-3.3	11.9	nt
Cc1cccc(Nc2ncnc(N)c2[N+](=O)[O-])n1	9.1	-1.3	0.1	0.3	28.8	nt
COc1ccc(C=NNC(=O)c2nnn(-c3nonc3N)c2-c2cccc(OC)c2)cc1	-6.6	nt	nt	nt	nt	nt
CC(CCc1ccccc1)=NNC(=O)CCc1ccccc1	2.8	nt	nt	nt	nt	nt
CCOC(=O)C(=Cc1ccc(F)cc1)C(=O)OCC	nt	-6.7	122.1*	4.0	51.4	140.4*
O=C(CCl)Nc1cc(S(=O)(=O)N2CCCCCC2)ccc1Cl	1.2	-1.6	82.7*	79.6*	77.9*	70.3*
O=C(Cn1cc(/C=C\[N+](=O)[O-])c2ccccc21)Nc1ccccc1	2.4	10.9	60.6*	-10.1	-30.6	115.5*
COc1ccc(C(=O)Cn2c(C(=O)/C=C/c3ccccc3)nc3ccccc32)cc1	6.3	12.7	314.1*	4.2	-44.9	347.7*
CCOC(=O)/C(=C\c1cccc(O)c1)c1nc2sc(C)c(C)c2c(=O)[nH]1	1.6	-2.4	47.5*	-0.1	-83.7	162.7*
Cc1ccc(NC(=O)c2nc(S(=O)(=O)Cc3ccccc3C)ncc2Cl)cc1C	nt	-10.4	236.6*	-2.6	nt	169.6*
Cc1cc(N/N=C/c2cccc(Cl)c2)nc(-n2nc(C)cc2C)n1	nt	5.9	50.5*	1.8	-28.8	6.7
Cc1ccc(NC(C)C(=O)NN=Cc2ccc([N+](=O)[O-])s2)cc1 (stereo unspecified)	8.7	nt	nt	nt	nt	nt
COc1ccc(-c2nn(-c3ccccc3)cc2C=Nn2cnnc2)cc1OC	-0.1	nt	nt	nt	nt	nt
COc1ccccc1-n1cnc(N)c1C(C)=O	-1.4	-1.9	-2.2	4.4	-4.7	nt
Cc1nnc(NN=CC(C)c2ccccc2)[nH]c1=O (stereo unspecified)	5.6	nt	nt	nt	nt	nt
CN1C(=O)C(O)(CC(=O)/C=C/c2ccco2)c2ccccc21 (stereo unspecified)	4.6	-2.0	-2.4	6.9	12.4	nt
C/C(CCc1oc2c(Br)cc(Br)cc2c1-c1ccc(C)o1)=N\O	nt	7.1	88.8*	8.8	17.8	-1.7
Cc1ccc(NC(=O)CSc2nnc(-c3ccco3)o2)c(C)c1	1.4	-1.6	0.6	1.6	3.5	nt
COc1ccccc1C(O)P(=O)(OC1CCCCC1)OC1CCCCC1 (stereo unspecified)	5.3	-1.8	0.1	-2.5	5.0	nt
COc1cc(C=Nn2c(C)nc3ccccc3c2=O)cc(OC)c1O	6.9	nt	nt	nt	nt	nt
CC(=O)N1N=C(c2ccco2)CC1c1cccs1 (stereo unspecified)	-0.7	-0.6	-0.6	0.7	-1.8	nt
CCC1C/C(=C\c2cc(OC)c(OC)cc2OC)C(=O)/C(=C/c2cc(OC)c(OC)cc2OC)C1 (stereo unspecified)	-0.7	nt	nt	4.3	nt	nt
O=C(CNCC1CCCO1)Nc1ccccc1N1CCOCC1 (stereo unspecified)	2.3	0.3	0.0	0.7	-4.7	nt
CCCCN(CC)C(=O)c1cc2c(=O)[nH]c3ccc(C)cc3c2s1	-42.7	-0.1	1.8	nt	nt	nt
CC(NC(=O)CN(c1cccc(C(F)(F)F)c1)S(=O)(=O)c1ccc(Cl)c([N+](=O)[O-])c1)c1ccccc1 (stereo unspecified)	5.5	3.5	103.7*	-0.7	-33.4	140.0*
SMILES	UCH37 inh	UPR XBP1 act	UPR CHOP act	Fh CTSL1 inh	CHOP inh	UPR CHOP confirm
CC(=NNC(=O)c1ccc2c(c1)OCO2)c1ccc(NC(=O)CCCC(=O)O)cc1	4.0	nt	nt	nt	nt	nt
O=C(ON=C1CCSc2ccccc21)c1ccc(F)cc1	5.3	nt	nt	nt	nt	nt
Cc1c(C(=O)NN=Cc2ccc(O)cc2)sc(=S)n1C	-4.7	nt	nt	nt	nt	nt
Cc1ccc2c(c1)c(N=Nc1ccc([N+](=O)[O-])cc1)c(O)n2C	6.3	98.9*	72.9*	0.3	nt	3.5
O=C(/C(=C/c1ccc(Cl)cc1)c1nc2ccccc2[nH]1)c1cccs1	nt	-4.6	86.7*	0.1	-126.9	84.6*
CCn1c2ccccc2c2cc(C(C)=NO)ccc21	0.1	nt	nt	nt	nt	nt
CC(=O)Nc1ccc(NC(=O)CC(C)=NNC(=O)c2cccc3ccccc23)cc1	1.2	nt	nt	nt	nt	nt
COc1cc(C=NNc2nc3ccccc3o2)cc(OC)c1O	-3.1	nt	nt	nt	nt	nt
Cc1cccc(C(=O)NNC(=O)c2ccc(-c3ccccc3)cc2)c1	1.8	-1.4	3.0	1.1	50.6	nt
Cn1c(SCC(=O)NCC2CCCO2)ncc(C(=O)Nc2ccc(Cl)cc2)c1=O (stereo unspecified)	-181.1	4.9	158.0*	-0.2	nt	137.6*
CC1=CC(=O)C(C(C)C)=C/C1=N/OC(=O)c1cccc([N+](=O)[O-])c1	nt	-6.8	73.4*	1.6	49.2	48.2*
COCCNC(=S)NN=Cc1ccc(OCc2ccc(C(=O)OC)cc2)c(OC)c1	-5.7	nt	nt	nt	nt	nt
C=CCn1c(O)c(N=NC(=S)Nc2ccccc2F)c2cc(S(=O)(=O)N3CCOCC3)ccc21	6.5	-0.8	88.3*	0.8	-28.4	121.4*
CCOC(=O)c1nnn2c1nc(N1CCCCC1)c1ccccc12	2.1	8.1	-0.8	-1.3	4.6	nt
CN(C)CCCOc1cccc(Oc2ccccc2)c1	3.0	-1.5	1.0	0.2	-7.6	nt
COc1ccc(CSCC(=O)NN=Cc2ccccc2O)cc1	-9.2	nt	nt	nt	nt	nt
COc1nc(N)nc(NC(=O)c2cccs2)c1N=O	-4.7	-0.7	70.2*	50.3*	nt	61.6*
COc1cc(CNc2ccc3[nH]c(=O)[nH]c3c2)cc(Br)c1OCc1ccccc1F	1.1	2.3	83.4*	nt	nt	46.3*
ON=Cc1ccccc1Oc1ccc(Cl)cc1	1.0	nt	nt	nt	nt	nt
CC(NC(=O)C12CC3CC(CC(C3)C1)C2)C(=O)NN=Cc1ccc([N+](=O)[O-])o1 (stereo unspecified)	11.9	4.8	197.3*	nt	nt	0.0
O=C1NN(c2cccc(Br)c2)C(=O)/C1=C/c1cccs1	16.6	17.3	42.7*	0.0	-23.0	60.4*
FC(F)(F)c1cccc(C=NNC(=S)NC2CCCCC2)c1	-0.4	nt	nt	nt	nt	nt
O=C(c1cn(-c2ccccc2)nc1-c1ccncc1)n1nnc2ccccc21	3.5	-5.4	98.7*	4.7	nt	25.1
Oc1ccc2ccccc2c1N=Nc1ccccn1	4.4	-4.1	48.3*	0.6	69.4	37.2*
O=C(NCc1cccnc1)/C(=C/c1ccc(-c2cccc(Cl)c2)o1)S(=O)(=O)c1ccccc1	0.0	-8.2	83.1*	2.4	94.2*	113.7*
CCNc1ccccc1CP(=O)(c1ccccc1)c1ccccc1O (stereo unspecified)	nt	-1.1	186.5*	1.5	nt	36.8*
COc1ccc(OC)c(C=NNC(=O)CN2CCSCC2)c1	i	nt	nt	nt	nt	nt
Cc1cccc(C=Nc2sc3c(c2C#N)CCN(Cc2ccccc2)C3)c1O	2.2	nt	nt	nt	nt	nt
Cc1cc(N/N=C/c2ccccc2[N+](=O)[O-])nc(-n2nc(C)cc2C)n1	nt	12.1	121.5*	-1.3	60.7	94.3*
O=c1oc(-c2ccc(O)c(O)c2)cc2cccc(O)c12	-53.1	18.9	53.8*	nt	nt	8.7
